Experiment [1] is described as follows: Potency index, ratio of novobiocin IC50 to compound IC50 for HSP90 HSP90.
Experiment [2] is described as follows: Growth inhibition of human PL45 cells at 5 uM after 24 hrs by [3H]thymidine uptake assay. The format is functional. As to conditions: read-out: GI.
The test system of experiment [3] is HCT-116. The experiment in a line: Growth inhibition of human HCT116 cells at 5 uM after 24 hrs by [3H]thymidine uptake assay. The format is functional. As to conditions: read-out: GI.
Experiment [4] in a line: Inhibition of HSP90.
A short description of experiment [5]: Cytotoxicity against human K2 O/E cells over expressing tetracycline inducible IP6K2 protein assessed as cell survival. The format is functional. The procedure, abridged: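 Stable tetracycline-inducible Myc-IP6K2 HEK293 line. IP6K2 overexpression induced with 1 μg/mL tetracycline for 24 h; wild-type control cells got vehicle alone. Cells then exposed to 25 nM drug or DMSO (no drug) for 48 h. Viability read by CCK-8 assay and expressed relative to control set at 100%.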

Experiment [6] can be described thus: Growth inhibition of Pancreatic cancer cells. As to conditions: Cancer cell lines. The format is functional, cell-based.
Experiment [7] concerns HCT-116. The experiment in a line: Growth inhibition of human HCT116 cells at 50 nM after 24 hrs by [3H]thymidine uptake assay. The format is functional. As to conditions: read-out: GI.
The subject of experiment [8] is HCT-116. In words: Growth inhibition of human HCT116 cells at 10 nM after 24 hrs by [3H]thymidine uptake assay. The format is functional. As to conditions: read-out: GI.
Experiment [9] in a line: Growth inhibition of human WS1 cells at 500 nM after 24 hrs by [3H]thymidine uptake assay. The format is functional. As to conditions: read-out: GI.
Experiment [10] can be described thus: Growth inhibition of human WS1 cells after 24 hrs by [3H]thymidine uptake assay. The format is functional, cell-based.
Experiment [11] can be described thus: Growth inhibition of human WS1 cells at 1000 nM after 24 hrs by [3H]thymidine uptake assay. The format is functional. As to conditions: read-out: GI.
Experiment [12] has as its system HCT-116. The experiment in a line: Growth inhibition of human HCT116 cells at 200 nM after 24 hrs by [3H]thymidine uptake assay. The format is functional. As to conditions: read-out: GI.
Experiment [13] can be described thus: Growth inhibition of human PL45 cells after 24 hrs by [3H]thymidine uptake assay. The format is functional, cell-based.
A short description of experiment [14]: Growth inhibition of human PL45 cells at 125 nM after 24 hrs by [3H]thymidine uptake assay. The format is functional. As to conditions: read-out: GI.
The nature of experiment [15]: Growth inhibition of human PL45 cells at 62.5 nM after 24 hrs by [3H]thymidine uptake assay. The format is functional. As to conditions: read-out: GI.
Experiment [16] in a line: Growth inhibition of human PL45 cells at 1000 nM after 24 hrs by [3H]thymidine uptake assay. The format is functional. As to conditions: read-out: GI.
The subject of experiment [17] is HCT-116. In words: Growth inhibition of human HCT116 cells at 100 nM after 24 hrs by [3H]thymidine uptake assay. The format is functional. As to conditions: read-out: GI.
Experiment [18] can be described thus: Growth inhibition of human PL45 cells at 250 nM after 24 hrs by [3H]thymidine uptake assay. The format is functional. As to conditions: read-out: GI.
Experiment [19] concerns HCT-116. In words: Growth inhibition of human HCT116 cells at 20 nM after 24 hrs by [3H]thymidine uptake assay. The format is functional. As to conditions: read-out: GI.
Experiment [20] can be described thus: Growth inhibition of human WS1 cells at 1 nM after 24 hrs by [3H]thymidine uptake assay. The format is functional. As to conditions: read-out: GI.
Experiment [21] in a line: Growth inhibition of human WS1 cells at 250 nM after 24 hrs by [3H]thymidine uptake assay. As to conditions: read-out: GI. The format is functional.
The nature of experiment [22]: Growth inhibition of human WS1 cells at 125 nM after 24 hrs by [3H]thymidine uptake assay. As to conditions: read-out: GI. The format is functional.
Experiment [23] is described as follows: Growth inhibition of human WS1 cells at 62.5 nM after 24 hrs by [3H]thymidine uptake assay. The format is functional. As to conditions: read-out: GI.
The test system of experiment [24] is HCT-116. In words: Growth inhibition of human HCT116 cells after 24 hrs by [3H]thymidine uptake assay. The format is functional, cell-based.
The nature of experiment [25]: Growth inhibition of human PL45 cells at 500 nM after 24 hrs by [3H]thymidine uptake assay. As to conditions: read-out: GI. The format is functional.
A short description of experiment [26]: Growth inhibition of human PL45 cells at 1 nM after 24 hrs by [3H]thymidine uptake assay. The format is functional. As to conditions: read-out: GI.

Each structure is given as a SMILES string.

As to `CC(C)C[C@@H]1NC(=O)[C@H](Cc2ccccc2)NC(=O)[C@@H](CC(C)C)NC(=O)[C@@H](C(C)C)NC(=O)[C@H](CC(C)C)NC(=O)[C@H](CC(C)C)NC(=O)[C@H](Cc2ccccc2)NC(=O)[C@@H](CC(C)C)NC(=O)[C@@H](C(C)C)NC(=O)[C@H](CC(C)C)NC1=O`, the Ratio IC50 in experiment [1] came to 50000. Moreover, the inhibition of growth at 5 µM (in experiment [2]; in the experiment with HCT-116 [3]) was 99% throughout. The compound further gave an EC50 in [4] of 2 nM. Moreover, the Survival in [5] came out at 3%. Besides, half-maximal inhibition in experiment [6] (IC50) was put at 1 nM.
Consider `C=CCNC1=C2C[C@@H](C)C[C@H](OC)[C@H](O)[C@@H](C)/C=C(\C)[C@H](OC(N)=O)[C@@H](OC)/C=C\C=C(/C)C(=O)NC(=CC1=O)C2=O` [TANESPIMYCIN], for which the inhibition of growth at 0.05 µM with HCT-116 [7] turned out to be 54%. In the experiment with HCT-116 [8], the inhibition of growth at 0.01 µM is 0%. The figures for the inhibition of growth at 0.5 µM in [9] and in experiment [25] were 76.3% and 99%, respectively. Moreover, the results for the concentration for half-maximal inhibition (IC50) (in experiment [10]; in [13]; with HCT-116 [24]) were 31.8 nM, 7.7 nM and 56.5 nM, respectively. For the same compound, the inhibition of growth at 1 µM in experiment [11] was 77.8%; in experiment [16], 99%. Also, the inhibition of growth at 0.2 µM in the experiment with HCT-116 [12] was determined as 79%. Further, the inhibition of growth at 0.125 µM in experiment [14] turned out to be 99%; in experiment [22] it was 73.2%. Further, the inhibition of growth at 0.0625 µM in experiment [15] stood at 98%; in experiment [23] it was 51.7%. For the same compound, in the experiment with HCT-116 [17], the inhibition of growth at 0.1 µM was 72%. Further, the inhibition of growth at 0.25 µM in [18] stood at 99%; in experiment [21] it was 66%. For the same compound, the inhibition of growth at 0.02 µM in the experiment on HCT-116 [19] turned out to be 12%. In addition, the inhibition of growth at 0.001 µM stood at 18% in [20] and 11.4% in experiment [26].
Compound `CO[C@@H]1[C@@H](OC(N)=O)[C@@H](O)[C@H](Oc2ccc3c(O)c(NC(=O)c4ccc(O)c(CC=C(C)C)c4)c(=O)oc3c2C)OC1(C)C` [NOVOBIOCIN] showed a concentration for a half-maximal effect (EC50) in experiment [4] of 100000 nM.
On to `CC(C)C[C@@H]1NC(=O)[C@H](Cc2ccccc2)NC(=O)[C@@H](CC(C)C)NC(=O)[C@@H](C(C)C)NC(=O)[C@H](CC(C)C)NC(=O)[C@H](CC(C)C)NC(=O)[C@@H](Cc2ccccc2)NC(=O)[C@@H](CC(C)C)NC(=O)[C@@H](C(C)C)NC(=O)[C@H](CC(C)C)NC1=O`, for which the results for the inhibition of growth at 5 µM (in experiment [2]; in the experiment on HCT-116 [3]) were 7% and 0%, respectively.
For `CC(C)C[C@@H]1NC(=O)[C@H](Cc2ccccc2)NC(=O)[C@@H](Cc2ccccc2)N(C)C(=O)[C@@H](C(C)C)NC(=O)[C@H](CC(C)C)NC(=O)[C@H](CC(C)C)NC(=O)[C@H](Cc2ccccc2)NC(=O)[C@@H](Cc2ccccc2)N(C)C(=O)[C@@H](C(C)C)NC(=O)[C@H](CC(C)C)NC1=O` the same measures were 10% and 0%.

These data come from ChEMBL document CHEMBL1154751, “Evaluation of di-sansalvamide A derivatives: synthesis, structure-activity relationship, and mechanism of action” (J Med Chem, 2009).
